# The source made the active and inactive calls. The calls are words filed in the database; no cut-off is given here.
# What was measured:
# MGC-803 [1] = test: Cytotoxicity against human MGC803 cells after 72 hrs by MTT assay; format: functional, cell-based; conditions: MGC-803, 72 h
# [2] = Cytotoxicity against human EC9706 cells after 72 hrs by MTT assay; format: functional, cell-based; conditions: EC9706, 72 h
# SMMC-7721 = test: Cytotoxicity against human SMMC7721 cells after 72 hrs by MTT assay; format: functional, cell-based; conditions: SMMC-7721, 72 h
# MCF7 = test: Cytotoxicity against human MCF7 cells after 72 hrs by MTT assay; format: functional, cell-based; conditions: MCF7, 72 h
# MGC-803 [3] = test: Cell cycle arrest in human MGC803 cells assessed as reduction in S phase accumulation at 0.25 to 1 uM by propidium iodide staining-based flow cytometry; format: functional; conditions: TDE = time-dependent effect
# Summary of the method: (§1)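 Exponentially growing MGC-803 cells (5×10^5) treated at 0, 0.25, 0.5 or 1.0 µmol/L for 12 or 24 h; cells collected, fixed in ice-cold 70% ethanol, treated with buffer containing RNAse A and 0.1% Triton X-100, stained with PI; DNA content analysed by flow cytometry to give percentages of cells in G1, S and G2/M phases.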
# MGC-803 [4] = test: Cell cycle arrest in human MGC803 cells assessed as accumulation at G0/G1 phase at 0.5 uM after 24 hrs by propidium iodide staining-based flow cytometry; format: functional; summary of the method: as §1
# MGC-803 [5] = test: Cell cycle arrest in human MGC803 cells assessed as accumulation at G2/M phase at 0.25 uM after 24 hrs by propidium iodide staining-based flow cytometry; format: functional; summary of the method: as §1
# MGC-803 [6] = test: Cell cycle arrest in human MGC803 cells assessed as accumulation at G0/G1 phase at 0.5 uM after 12 hrs by propidium iodide staining-based flow cytometry; format: functional; summary of the method: as §1
# MGC-803 [7] = test: Cell cycle arrest in human MGC803 cells assessed as accumulation at G2/M phase at 0.5 uM after 12 hrs by propidium iodide staining-based flow cytometry; format: functional; summary of the method: as §1
# MGC-803 [8] = test: Cell cycle arrest in human MGC803 cells assessed as accumulation at G0/G1 phase at 1 uM after 12 hrs by propidium iodide staining-based flow cytometry; format: functional; summary of the method: as §1
# MGC-803 [9] = test: Cell cycle arrest in human MGC803 cells assessed as accumulation at S phase at 0.5 uM after 12 hrs by propidium iodide staining-based flow cytometry; format: functional; summary of the method: as §1
# MGC-803 [10] = test: Cell cycle arrest in human MGC803 cells assessed as accumulation at G0/G1 phase at 1 uM after 24 hrs by propidium iodide staining-based flow cytometry; format: functional; summary of the method: as §1
# MGC-803 [11] = test: Induction of apoptosis in human MGC803 cells assessed as nuclear fragmentation at 0.25 to 1 uM after 12 hrs by Hoechst 33258 staining-based fluorescence microscopy; format: functional, cell-based
# Summary of the method: (§2)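 MGC-803 cells seeded at 8×10^3 cells/well, treated 12 h at 0, 0.25, 0.5 or 1.0 µmol/L; cells collected, fixed, stained 20 min with Hoechst 33258, washed with PBS; nuclear shrinkage, chromatin condensation, intense fluorescence and fragmentation scored by fluorescence microscopy.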
# MGC-803 [12] = test: Induction of apoptosis in human MGC803 cells assessed as nuclear shrinkage at 0.25 to 1 uM after 12 hrs by Hoechst 33258 staining-based fluorescence microscopy; format: functional, cell-based; summary of the method: as §2
# HEK293 = test: Cytotoxicity against human HEK293 cells up to 55 uM after 72 hrs by MTT assay; format: cell-based; conditions: hek293, 72 h
# Summary of the method: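 HEK293 cells seeded at 5×10^3 per well, grown 24 h at 37°C, then medium replaced with compound-containing medium over a concentration range; 72 h exposure; MTT (5 mg/mL stock) added for 4 h at 37°C, formazan dissolved in DMSO, absorbance read at 570 nm. Triplicate per concentration, experiment repeated three times.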
# MGC-803 [13] = test: Cell cycle arrest in human MGC803 cells assessed as accumulation at S phase at 1 uM after 24 hrs by propidium iodide staining-based flow cytometry; format: functional; summary of the method: as §1
# MGC-803 [14] = test: Cell cycle arrest in human MGC803 cells assessed as accumulation at G0/G1 phase at 0.25 uM after 12 hrs by propidium iodide staining-based flow cytometry; format: functional; summary of the method: as §1
# MGC-803 [15] = test: Cell cycle arrest in human MGC803 cells assessed as reduction in S phase accumulation after 12 to 24 hrs by propidium iodide staining-based flow cytometry; format: functional; summary of the method: as §1
# MGC-803 [16] = test: Cell cycle arrest in human MGC803 cells assessed as accumulation at G2/M phase at 0.25 uM after 12 hrs by propidium iodide staining-based flow cytometry; format: functional; summary of the method: as §1
# MGC-803 [17] = test: Cell cycle arrest in human MGC803 cells assessed as reduction in G1 phase accumulation at 0.25 to 1 uM by propidium iodide staining-based flow cytometry; format: functional; conditions: TDE = time-dependent effect; summary of the method: as §1
# MGC-803 [18] = test: Cell cycle arrest in human MGC803 cells assessed as accumulation at G2/M phase after 12 to 24 hrs by propidium iodide staining-based flow cytometry; format: functional; summary of the method: as §1
# MGC-803 [19] = test: Cell cycle arrest in human MGC803 cells assessed as accumulation at G2/M phase at 1 uM after 24 hrs by propidium iodide staining-based flow cytometry; format: functional; summary of the method: as §1
# MGC-803 [20] = test: Cell cycle arrest in human MGC803 cells assessed as accumulation at G2/M phase at 1 uM after 12 hrs by propidium iodide staining-based flow cytometry; format: functional; summary of the method: as §1
# MGC-803 [21] = test: Cell cycle arrest in human MGC803 cells assessed as accumulation at S phase at 1 uM after 12 hrs by propidium iodide staining-based flow cytometry; format: functional; summary of the method: as §1
# MGC-803 [22] = test: Cell cycle arrest in human MGC803 cells assessed as accumulation at G2/M phase at 0.25 to 1 uM by propidium iodide staining-based flow cytometry; format: functional; conditions: TDE = time-dependent effect; summary of the method: as §1
# MGC-803 [23] = test: Cell cycle arrest in human MGC803 cells assessed as accumulation at S phase at 0.25 uM after 12 hrs by propidium iodide staining-based flow cytometry; format: functional; summary of the method: as §1
# MGC-803 [24] = test: Cell cycle arrest in human MGC803 cells assessed as accumulation at G2/M phase at 0.5 uM after 24 hrs by propidium iodide staining-based flow cytometry; format: functional; summary of the method: as §1
# MGC-803 [25] = test: Cell cycle arrest in human MGC803 cells assessed as accumulation at S phase at 0.25 uM after 24 hrs by propidium iodide staining-based flow cytometry; format: functional; summary of the method: as §1
# MGC-803 [26] = test: Cell cycle arrest in human MGC803 cells assessed as accumulation at S phase at 0.5 uM after 24 hrs by propidium iodide staining-based flow cytometry; format: functional; summary of the method: as §1
# MGC-803 [27] = test: Cell cycle arrest in human MGC803 cells assessed as accumulation at G0/G1 phase at 0.25 uM after 24 hrs by propidium iodide staining-based flow cytometry; format: functional; summary of the method: as §1
# MGC-803 [28] = test: Cell cycle arrest in human MGC803 cells assessed as reduction in G1 phase accumulation after 12 to 24 hrs by propidium iodide staining-based flow cytometry; format: functional; summary of the method: as §1
# MGC-803 [29] = test: Induction of apoptosis in human MGC803 cells assessed as chromatin condensation at 0.25 to 1 uM after 12 hrs by Hoechst 33258 staining-based fluorescence microscopy; format: functional, cell-based; summary of the method: as §2
smiles,measurement,setting,value
CC(C)(C)NC(=O)N1CCN(C(=S)SCc2cn(Cc3ccccc3F)nn2)CC1,IC50,MGC-803 [1],40.7 µM
same,IC50,[2],87.8 µM
same,IC50,SMMC-7721,> 128 µM
same,IC50,MCF7,18.8 µM
O=C(NC1CCCCC1)N1CCN(C(=S)SCc2cn(Cc3ccccc3F)nn2)CC1,IC50,MGC-803 [1],36.5 µM
same,IC50,[2],84.9 µM
same,IC50,SMMC-7721,> 128 µM
same,IC50,MCF7,85 µM
CCN(C)C(=O)N1CCN(C(=S)SCc2cn(Cc3ccc(F)cc3)nn2)CC1,IC50,MGC-803 [1],1.55 µM
same,IC50,[2],14.3 µM
same,IC50,SMMC-7721,23.7 µM
same,IC50,MCF7,2.15 µM
CCN(C)C(=O)N1CCN(C(=S)SCc2cn(Cc3ccccc3F)nn2)CC1,IC50,MGC-803 [1],5.86 µM
same,IC50,[2],15.6 µM
same,IC50,SMMC-7721,19.7 µM
same,IC50,MCF7,7.21 µM
COc1cc(Cn2cc(CSC(=S)N3CCN(C(=O)NC(C)C)CC3)nn2)cc(OC)c1OC,IC50,MGC-803 [1],> 128 µM
same,IC50,[2],> 128 µM
same,IC50,SMMC-7721,> 128 µM
same,IC50,MCF7,> 128 µM
COc1ccc(Cn2cc(CSC(=S)N3CCN(C(N)=O)CC3)nn2)cc1,IC50,MGC-803 [1],> 128 µM
same,IC50,[2],> 128 µM
same,IC50,SMMC-7721,> 128 µM
same,IC50,MCF7,> 128 µM
CCNC(=O)N1CCN(C(=S)SCc2cn(Cc3ccc(C)cc3)nn2)CC1,IC50,MGC-803 [1],19.8 µM
same,IC50,[2],> 128 µM
same,IC50,SMMC-7721,> 128 µM
same,IC50,MCF7,> 128 µM
Cc1ccc(Cn2cc(CSC(=S)N3CCN(C(N)=O)CC3)nn2)cc1,IC50,MGC-803 [1],29.9 µM
same,IC50,[2],> 128 µM
same,IC50,SMMC-7721,> 128 µM
same,IC50,MCF7,> 128 µM
CC(C)NC(=O)N1CCN(C(=S)SCc2cn(Cc3ccccc3F)nn2)CC1,Activity,MGC-803 [3],tde
same,Activity,MGC-803 [4],10.9%
same,Activity,MGC-803 [5],32.93%
same,Activity,MGC-803 [6],19.1%
same,Activity,MGC-803 [7],50.35%
same,Activity,MGC-803 [8],6.02%
same,Activity,MGC-803 [9],26.26%
same,Activity,MGC-803 [10],2.99%
same,Activity,MGC-803 [11],Active
same,Activity,MGC-803 [12],Active
same,IC50,MGC-803 [1],1.62 µM
same,Activity,HEK293,Non-toxic
same,Activity,MGC-803 [13],15.66%
same,IC50,[2],20.8 µM
same,IC50,SMMC-7721,7.13 µM
same,Activity,MGC-803 [14],38.7%
same,IC50,MCF7,1.86 µM
same,Activity,MGC-803 [15],Dose-dependent effect
same,Activity,MGC-803 [16],21.86%
same,Activity,MGC-803 [17],tde
same,Activity,MGC-803 [18],Dose-dependent effect
same,Activity,MGC-803 [19],74.95%
same,Activity,MGC-803 [20],59.86%
same,Activity,MGC-803 [21],39.11%
same,Activity,MGC-803 [22],tde
same,Activity,MGC-803 [23],39.06%
same,Activity,MGC-803 [24],68.71%
same,Activity,MGC-803 [25],35.96%
same,Activity,MGC-803 [26],17.4%
same,Activity,MGC-803 [27],31.47%
same,Activity,MGC-803 [28],Dose-dependent effect
same,Activity,MGC-803 [29],Active
CC(C)NC(=O)N1CCN(C(=S)SCc2cn(Cc3ccc(Cl)cc3)nn2)CC1,IC50,MGC-803 [1],19.9 µM
same,IC50,[2],25.6 µM
same,IC50,SMMC-7721,> 128 µM
same,IC50,MCF7,> 128 µM
NC(=O)N1CCN(C(=S)SCc2cn(Cc3ccc(Cl)cc3)nn2)CC1,IC50,MGC-803 [1],> 128 µM
same,IC50,[2],> 128 µM
same,IC50,SMMC-7721,> 128 µM
same,IC50,MCF7,> 128 µM
O=c1[nH]cc(F)c(=O)[nH]1 [FLUOROURACIL],IC50,MGC-803 [1],7.14 µM
same,IC50,[2],0.32 µM
same,IC50,SMMC-7721,26.7 µM
same,IC50,MCF7,7.33 µM
NC(=O)N1CCN(C(=S)SCc2cn(Cc3ccccc3F)nn2)CC1,IC50,MGC-803 [1],11.3 µM
same,IC50,[2],43.1 µM
same,IC50,SMMC-7721,> 128 µM
same,IC50,MCF7,> 128 µM
CCN(C)C(=O)N1CCN(C(=S)SCc2cn(Cc3ccc(Cl)cc3)nn2)CC1,IC50,MGC-803 [1],4.32 µM
same,IC50,[2],17.7 µM
same,IC50,SMMC-7721,38.2 µM
same,IC50,MCF7,14.7 µM

# — ChEMBL document CHEMBL2390884, “Design, synthesis and antiproliferative activity studies of novel 1,2,3-triazole-dithiocarbamate-urea hybrids” (Eur J Med Chem, 2013)
